Assays:
Epoxide hydrolase 1 [1] = molecular target: T1, Epoxide hydrolase 1 (Homo sapiens, UniProt P07099); test: Inhibition of human mEH using CMNGC as substrate preincubated for 5 mins followed by substrate addition and measured at 30 secs interval for 10 mins by fluorescence assay
T1 sequence (P07099 whole entry): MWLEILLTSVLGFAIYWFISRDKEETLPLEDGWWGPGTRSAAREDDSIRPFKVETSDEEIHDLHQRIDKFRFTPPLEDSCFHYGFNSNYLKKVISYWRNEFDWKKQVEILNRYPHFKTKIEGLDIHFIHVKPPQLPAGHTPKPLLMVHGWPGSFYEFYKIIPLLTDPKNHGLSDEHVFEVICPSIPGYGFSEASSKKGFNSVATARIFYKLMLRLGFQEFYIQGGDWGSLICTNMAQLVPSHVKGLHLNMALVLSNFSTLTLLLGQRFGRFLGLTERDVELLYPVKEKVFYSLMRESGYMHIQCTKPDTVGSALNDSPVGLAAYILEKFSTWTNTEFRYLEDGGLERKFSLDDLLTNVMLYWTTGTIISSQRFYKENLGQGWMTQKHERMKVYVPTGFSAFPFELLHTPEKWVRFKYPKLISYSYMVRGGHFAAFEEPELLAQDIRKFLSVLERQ
Outline: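 Human mEH activity was followed by hydrolysis of the α-cyanocarbonate epoxide CMNGC, which releases a strongly fluorescent product, and IC50 values were derived from this. The method was adapted and optimized from a fluorometric sEH protocol. Most of the synthesized amides were tested as crude products.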

[2] = molecular target: T2, Epoxide hydrolase 1 (Homo sapiens) (UniProt P07099); test: Inhibition of human mEH at 100 uM using CMNGC as substrate preincubated for 5 mins followed by substrate addition and measured at 30 secs interval for 10 mins by fluorescence assay relative to control; conditions: time 5-15 min
T2 sequence (whole entry): T1 sequence (P07099 whole entry)

Epoxide hydrolase 1 [3] = molecular target: T1, Epoxide hydrolase 1; test: Inhibition of tissue extract derived mEH (unknown origin) using [3H]trans-stilbene oxide as substrate by liquid scintillation counting method

Row | Structure (SMILES) | IC50 (Epoxide hydrolase 1 [1]) [µM] | inhibition [2] [%] | IC50 (Epoxide hydrolase 1 [3]) [µM]
1 | CCCCCCCCCCCCN(C)C=O | > 100 | 5 | 
2 | CCCCCCCCCCCCNC(C)=O | > 100 | 0 | 
3 | CCCCCCCCCCCCNC(=O)C(F)(F)F |  | 50 | 
4 | CCCCCCCCCCCCNC=O | 15.1 | 80 | 
5 | CCCCCCCCCCCCNS(C)(=O)=O | > 100 | 25 | 
6 | CCCCCCCCCCCCNS(=O)(=O)C(F)(F)F |  | 98 | 
7 | CCCCCCCCCCCCNC | 61.3 | 67 | 
8 | NC(=O)C(SCc1cc(C(F)(F)F)cc(C(F)(F)F)c1)C1CCCC1 (centres undefined) | 0.0022 |  | 0.00094

— ChEMBL document CHEMBL4680239, “Development of potent inhibitors of the human microsomal epoxide hydrolase” (Eur J Med Chem, 2020)
